The sample as a whole holds a higher share of hits than the screen did.
HUVEC inhibit: blocks proliferation of human endothelial cells. HUVEC proliferation, CellTiter-Glo luminescence, 72 h; hits give low values. viability, % at 10 µM (by protocol). hit rate 1.1% among 86,000. AID 648;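 active = viability at or below 30%; inactive = viability above 30%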;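 note: 100% = median luminescence of DMSO-only cell control wells on each plate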
Lung fibro prol: blocks proliferation of human lung fibroblasts | viability, % at 10 µM | hit rate 1.1% among 85,000 | LL 47 human lung fibroblast viability, ATP luminescence; hits give low values;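 active = viability at or below 50% in the single dose screen; inactive = viability above 50%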;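 note: compound exposure lasted 72 h before the ATP readout; 100% = median luminescence of untreated cell-only wells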
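Test system: LL 47 human lung fibroblasts; Quantity: 1,150 cells/well; Buffer or medium: IMEM plus 15% FBS; Dosing: tenfold compound dosing solution, DMSO at 0.1%; Timing: overnight cell rest, 72 h compound treatment at 37 °C; Detection: ATP-based CellTiter-Glo luminescent readout; Read-out basis: viability percentage against median untreated-cell control; Controls: cell-only wells, no compound.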
Candida biofilm: kills Candida albicans biofilms. C. albicans biofilm + clotrimazole, Alamar Blue. hit rate 0.14% among 85,000. inhibition, % at 6 µM;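 active = inhibition above 20%; inactive = inhibition below 20%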;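 note: preformed 24 hr biofilms exposed to compound for 48 hr; 0% = biofilm without compound and 100% = blank killed by clotrimazole plus chlorhexidine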
H69AR inhibit: blocks growth of human H69AR lung tumor cells; hit rate 6% among 85,000; viability, % at 10 µM; H69AR lung tumor viability, ATP luminescence, 72 h; hits give low values;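 active = viability at or below 40%; inactive = viability above 40%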;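 note: multidrug resistant small cell line overexpressing MRP-1 efflux transporter; 100% = mean luminescence of untreated control wells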
HCT116 PTEN-null: PTEN-deleted cell growth suppression | HCT116 PTEN-null viability, CellTiter-Glo, 60 h; hits give low values | viability, % at 10 µM | hit rate 1.2% among 140,000;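 active = viability at or below a set limit, 4 SD under the median of all tested compounds, cut at about 3.7% in these data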;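 note: PTEN knockout HCT116 line with beta catenin targeted HCT116 as companion control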
HCT116 bCat-KO: beta-catenin-lacking colon tumor cell growth suppression | hit rate 1.5% among 140,000 | viability, % at 10 µM | HCT116 beta-catenin knockout viability, CellTiter-Glo, 60 h; hits give low values;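 active = viability at or under a set limit, the compound median less 4 SD, cut at about 6% in these data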;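 note: 0% = Hyamine 1622 control at 20 µM and 100% = untreated cell control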
* hit, by the source's call; x = no result shown.

SMILES | HUVEC inhibit | Lung fibro prol | Candida biofilm | H69AR inhibit | HCT116 PTEN-null | HCT116 bCat-KO
COc1ccccc1NC1=C(N2CCCCC2)C(=O)c2ccccc2C1=O | x | x | x | x | 5 | 3.1*
COc1cccc(C(=O)N(C)c2nnc(-c3ccncc3)s2)c1 | 113 | 104 | 7 | 94 | 97 | 97
COC(=O)CC(=O)CSc1nc2c(cc1C#N)CCCCC2 | 82 | 101 | 1 | 81 | 99 | 106
O=C(NC1CCCCC1)C(c1cccnc1)N(C(=O)CCl)c1ccc(F)cc1 (stereo not given) | x | x | x | x | 3.0* | 4.2*
COc1ccc(N2CCN(C(=O)c3c(-c4ccccc4)noc3C)CC2)cc1 | 106 | 96 | 5 | 106 | 85 | 89
CCCCN1CCc2c1nc1ccc(Br)cc1c2N | 13* | 28* | 6 | 68 | 6 | 8
O=C(O)C(=O)/C(=C\c1cccc2ccccc12)c1ccc2ccccc2n1 | 68 | 92 | 0 | 18* | 62 | 68
CC1CN(S(=O)(=O)c2ccc(C(=O)Nc3nnc(-c4ccc5c(c4)CCCC5)o3)cc2)CC(C)O1 (stereo not given) | 7.0* | 39* | 2 | 17* | 13 | 13
CCC(C)c1ccc2oc(-c3ccc(NC(=O)Cn4cnc5c(=O)n(C)c(=O)n(C)c54)cc3)nc2c1 (stereo not given) | 42 | 34* | 2 | 25* | 1.5* | 1.6*
COc1ccc(C2CC(c3c(O)cc(C)oc3=O)=NCCS2)c(OC)c1 (stereo not given) | 48 | 48* | 8 | 24* | 9 | 10
CCn1c(=O)cc(SCC(=O)Nc2ccccc2N2CCN(C)CC2)c2ccccc21 | 86 | 100 | -2 | 52 | x | x
Cc1ccc(/C(O)=C2\C(=O)C(=O)N(CCCN(C)C)C2c2ccccn2)cc1 (stereo not given) | 101 | 103 | 5 | 99 | x | x
CCn1cc(C(=O)NCc2ccc(Cl)cc2)c(=O)c2cc(S(=O)(=O)N3CCOCC3)ccc21 | 86 | 90 | 17 | 30* | 63 | 68
CCCCCCC(=O)N/N=C1\CCCc2ccccc21 | x | x | x | x | 97 | 93
CCOC(=O)c1c(NC(=O)CSc2nnnn2CC)sc(C)c1C | 102 | 84 | 2 | 31* | 101 | 92
COc1cccc(N(CC(=O)N2CCN(C)CC2)S(=O)(=O)c2ccc(C)cc2)c1 | 96 | 92 | 2 | 91 | 86 | 82
O=C(C1CCN(S(=O)(=O)c2cccc3nsnc23)CC1)N1CC=C(c2ccccc2)CC1 | 94 | 95 | -5 | 45 | 74 | 69
COc1cccc(NC(=O)Cc2nnc(SCCOc3ccccc3)n2C)c1 | 105 | 94 | 9 | 54 | 88 | 87
Cc1n[nH]c(C)c1S(=O)(=O)N1CCN(C(=O)c2ccco2)CC1 | 105 | 103 | -2 | 107 | 93 | 97
CCCCN(CC)C(=O)Cn1cnc2ccc(S(=O)(=O)N3CCC(C)CC3)cc2c1=O | 100 | 104 | 1 | 92 | 99 | 83
COC(=O)c1cc(NC(=O)c2ccc(Cn3cc(Cl)cn3)o2)cc(C(=O)OC)c1 | 32 | 6.8* | 8 | 2.7* | 85 | 71
Cc1ccc(N(Cc2ccc(C(=O)NC3CCCCC3)cc2)S(C)(=O)=O)cc1C | 62 | 91 | 2 | 19* | 77 | 71
CC(C)n1nc(C(=O)OCn2nnc3ccccc3c2=O)c2ccccc2c1=O | x | x | x | x | 90 | 75
CCCCCCC(=O)N1CCN(c2cc3c(cc2F)c(=O)c(C(=O)O)cn3CC)CC1 | 92 | 87 | 5 | 27* | x | x
C=CCNC(=O)C1CC1(c1ccccc1)c1ccccc1 (stereo not given) | x | x | x | x | 95 | 88
SMILES | HUVEC inhibit | Lung fibro prol | Candida biofilm | H69AR inhibit | HCT116 PTEN-null | HCT116 bCat-KO
O=[N+]([O-])c1cc(Oc2cccnc2)cc([N+](=O)[O-])c1 | x | x | x | x | 97 | 89
CCN(CC)c1ccc2cc(-c3nc4ccccc4[nH]3)c(=O)oc2c1 | 38 | 26* | 4 | 1.4* | 63 | 60
CCOc1c(OC)cccc1C1CC(=O)Nc2cc3c(cc21)OCCO3 (stereo not given) | 77 | 96 | 13 | 15* | 33 | 31
C=C(c1ccc(O)cc1)c1ccc(O)cc1 | 86 | x | 5 | 23* | 56 | 67
CC[C@H](C)NC(=O)c1ccc(Cn2c(=S)[nH]c3c([nH]c4ccc(OC)cc43)c2=O)cc1 | x | x | x | x | 90 | 91
O=c1c2ccccc2nc2c3ccccc3c(N3CCOCC3)nn12 | 96 | 95 | -6 | 77 | x | x
CC(=O)NC1=C(N(C)C2CCS(=O)(=O)C2)C(=O)c2ccccc2C1=O (stereo not given) | x | x | x | x | 3.4* | 3.5*
COc1cccc(-n2sc3c(c2=S)-c2cc(OC)ccc2NC3(C)C)c1 | x | x | x | x | 35 | 39
CC(C)OC(=O)c1nnc(Cc2ccc(F)cc2)o1 | 101 | 99 | 5 | 106 | 101 | 101
O=c1cc(O)c2c(=O)n(-c3ccccc3)c3ccccc3c2o1 | 87 | 100 | 6 | 12* | 76 | 81
CC(=O)Nc1ccc(S(=O)(=O)Oc2ccc(C=O)cc2)cc1 | x | x | x | x | 91 | 95
O=S(Cc1ccccc1)CC(O)(c1ccc(Cl)cc1)c1ccc(Cl)cc1 (stereo not given) | x | x | x | x | 13 | 5.7*
CC(=O)Oc1ccccc1N1C(=O)c2ccc(C(=O)O)cc2C1=O | 88 | 94 | 1 | 99 | 102 | 105
CC(C)(OC1OC(CO)C(O)C(O)C1O)[C@H]1Oc2ccc3ccc(=O)oc3c2[C@H]1O (stereo not given in full) | x | x | x | x | 100 | 97
CC1CCN(C(=O)c2cc3ccccc3c(=O)o2)CC1 | x | x | x | x | 96 | 104
O=C(CNC(=O)c1cccc(Cl)c1)N/N=C/C=C/c1ccccc1 | x | x | x | x | 88 | 93
CCC(=O)N(C)CCc1cc2c(c(OC)c1/C=N/NC(=O)c1ccc(Br)cc1)OCO2 | x | x | x | x | 91 | 93
CC(=O)Nc1ccc(Nc2cc(C)nc3c(-c4ccccc4)cnn23)cc1 | x | x | x | x | 39 | 51
COc1ccc(-c2nnc(NC(=O)c3ccc(S(=O)(=O)N4CCCc5ccccc54)cc3)o2)cc1 | 3.0* | 63 | 8 | 17* | 15 | 14
O=C(c1cc(-c2ccco2)nc2ccccc12)N1CCN(c2ccc(F)cc2)CC1 | x | x | x | x | 86 | 93
COc1cccc(C(=O)Nc2nnc(-c3cccs3)o2)c1 | 68 | 87 | 11 | 74 | 45 | 44
CC(=O)c1ccc(Sc2nnnn2-c2ccccc2)c([N+](=O)[O-])c1 | x | x | x | x | 6 | 5.7*
Cc1ccc2nc(NC(=O)c3ccc(S(=O)(=O)N4CCCc5ccccc54)cc3)sc2c1 | x | x | x | x | 60 | 57
O=C(N/N=C/C=C/c1ccccc1)c1cc2c(ccc3ccccc32)o1 | x | x | x | x | 61 | 60
CNCCCOc1ccc(C(C)(C)c2ccccc2)cc1 | 86 | 92 | 6 | 9.9* | 54 | 37
